# What was measured:
# [1] = Inhibition of KPC-2 (unknown origin); parameters: species or system Bacteria
# [2] = Drug metabolism assessed as OXA10 (unknown origin)-mediated compound hydrolysis by measuring (R)-2-((1S,2R)-1-carboxy-2-hydroxypropyl)-5-((R)-tetrahydrofuran-2-yl)-2,3-dihydrothiazole-4-carboxylic acid formation at 5 mM incubated for 16 hrs by 1H-NMR based analysis; type: ADME; conditions: bacteria, 5000 µM
# Method in brief: (§1)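 OXA-10 at 5 μM with 5 mM faropenem, incubated 16 h in 50 mM sodium phosphate, pH 7.5, 10% (v/v) D2O. Product formation read by 1H NMR (700 MHz) methyl group resonances.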
# [3] = Drug metabolism assessed as OXA-23 (unknown origin)-mediated compound hydrolysis by measuring (R)-2-((1S,2R)-1-carboxy-2-hydroxypropyl)-5-((R)-tetrahydrofuran-2-yl)-2,3-dihydrothiazole-4-carboxylic acid formation at 2 mM incubated for 15 mins by 1H-NMR based analysis; type: ADME; conditions: bacteria, 0.25 h, 2000 µM
# [4] = Drug metabolism assessed as OXA-48 (unknown origin)-mediated compound hydrolysis by measuring (R)-2-((1S,2R)-1-carboxy-2-hydroxypropyl)-5-((R)-tetrahydrofuran-2-yl)-2,3-dihydrothiazole-4-carboxylic acid formation at 5 mM incubated for 55 mins by 1H-NMR based analysis; type: ADME; conditions: bacteria, 5000 µM
# Method in brief: (§2)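 Reaction of OXA-48 (5 μM) with 5 mM faropenem for 55 min in 50 mM sodium phosphate pH 7.5, 10% (v/v) D2O. Products assigned from methyl group resonances in 700 MHz 1H NMR spectra.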
# [5] = Drug metabolism assessed as VIM-1 (unknown origin)-mediated compound hydrolysis by measuring (R)-2-((1S,2R)-1-carboxy-2-hydroxypropyl)-5-((R)-tetrahydrofuran-2-yl)-2,3-dihydrothiazole-4-carboxylic acid formation at 5 mM incubated for 5 mins by 1H-NMR based analysis; type: ADME; conditions: bacteria, 5000 µM
# [6] = Drug metabolism assessed as NDM-1 (unknown origin)-mediated compound hydrolysis by measuring (R)-2-((1S,2R)-1-carboxy-2-hydroxypropyl)-5-((R)-tetrahydrofuran-2-yl)-2,3-dihydrothiazole-4-carboxylic acid formation at 5 mM incubated for 5 mins by 1H-NMR based analysis; type: ADME; conditions: bacteria, 5000 µM
# Method in brief: (§3)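 NDM-1 used at 5 μM with 5 mM faropenem, 5 min incubation, in 50 mM sodium phosphate, pH 7.5, 10% (v/v) D2O. Degradation products monitored by 700 MHz 1H NMR via methyl group signals.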
# [7] = Drug metabolism assessed as KPC-2 (unknown origin)-mediated compound hydrolysis by measuring (R)-2-((1S,2R)-1-carboxy-2-hydroxypropyl)-5-((R)-tetrahydrofuran-2-yl)-2,3-dihydrothiazole-4-carboxylic acid formation at 5 mM incubated for 72 mins by 1H-NMR based analysis; type: ADME; conditions: bacteria, 1.2 h, 5000 µM
# [8] = Drug metabolism assessed as NDM-1 (unknown origin)-mediated compound hydrolysis by measuring (S)-2-((1S,2R)-1-carboxy-2-hydroxypropyl)-5-((R)-tetrahydrofuran-2-yl)-2,3-dihydrothiazole-4-carboxylic acid formation at 5 mM incubated for 5 mins by 1H-NMR based analysis; type: ADME; conditions: bacteria, 5000 µM; method in brief: as §3
# [9] = Drug metabolism assessed as KPC-2 (unknown origin)-mediated compound hydrolysis by measuring (S)-2-((1S,2R)-1-carboxy-2-hydroxypropyl)-5-((R)-tetrahydrofuran-2-yl)-2,3-dihydrothiazole-4-carboxylic acid formation at 5 mM incubated for 72 mins by 1H-NMR based analysis; type: ADME; conditions: bacteria, 1.2 h, 5000 µM
# [10] = Drug metabolism assessed as OXA10 (unknown origin)-mediated compound hydrolysis by measuring (R)-2-((1S,2R)-1-carboxy-2-hydroxypropyl)-5-(4-hydroxybutylidene)-2,5-dihydrothiazole-4-carboxylic acid formation at 5 mM incubated for 16 hrs by 1H-NMR based analysis; type: ADME; conditions: bacteria, 5000 µM; method in brief: as §1
# [11] = Drug metabolism assessed as VIM-2 (unknown origin)-mediated compound hydrolysis by measuring (R)-2-((1S,2R)-1-carboxy-2-hydroxypropyl)-5-(4-hydroxybutylidene)-2,5-dihydrothiazole-4-carboxylic acid formation at 5 mM incubated for 5 mins by 1H-NMR based analysis; type: ADME; conditions: bacteria, 5000 µM
# [12] = Drug metabolism assessed as NDM-1 (unknown origin)-mediated compound hydrolysis by measuring (R)-2-((1S,2R)-1-carboxy-2-hydroxypropyl)-5-(4-hydroxybutylidene)-2,5-dihydrothiazole-4-carboxylic acid formation at 5 mM incubated for 5 mins by 1H-NMR based analysis; type: ADME; conditions: bacteria, 5000 µM; method in brief: as §3
# [13] = Drug metabolism assessed as KPC-2 (unknown origin)-mediated compound hydrolysis by measuring (R)-2-((1S,2R)-1-carboxy-2-hydroxypropyl)-5-(4-hydroxybutylidene)-2,5-dihydrothiazole-4-carboxylic acid formation at 5 mM incubated for 72 mins by 1H-NMR based analysis; type: ADME; conditions: bacteria, 1.2 h, 5000 µM
# [14] = Drug metabolism assessed as L1 (unknown origin)-mediated compound hydrolysis by measuring (R)-2-((1S,2R)-1-carboxy-2-hydroxypropyl)-5-(4-hydroxybutylidene)-2,5-dihydrothiazole-4-carboxylic acid formation at 5 mM incubated for 5 mins by 1H-NMR based analysis; type: ADME; conditions: bacteria, 5000 µM
# Method in brief: (§4)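 L1 enzyme (125 nM) reacted with 5 mM faropenem for 5 min in 50 mM sodium phosphate pH 7.5 containing 10% (v/v) D2O. Product species assigned by 1H NMR (700 MHz) methyl resonances.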
# [15] = Drug metabolism assessed as OXA-48 (unknown origin)-mediated compound hydrolysis by measuring (S)-2-((1S,2R)-1-carboxy-2-hydroxypropyl)-5-(4-hydroxybutylidene)-2,5-dihydrothiazole-4-carboxylic acid formation at 5 mM incubated for 55 mins by 1H-NMR based analysis; type: ADME; conditions: bacteria, 5000 µM; method in brief: as §2
# [16] = Drug metabolism assessed as VIM-2 (unknown origin)-mediated compound hydrolysis by measuring (S)-2-((1S,2R)-1-carboxy-2-hydroxypropyl)-5-(4-hydroxybutylidene)-2,5-dihydrothiazole-4-carboxylic acid formation at 5 mM incubated for 5 mins by 1H-NMR based analysis; type: ADME; conditions: bacteria, 5000 µM
# [17] = Drug metabolism assessed as L1 (unknown origin)-mediated compound hydrolysis by measuring (S)-2-((1S,2R)-1-carboxy-2-hydroxypropyl)-5-(4-hydroxybutylidene)-2,5-dihydrothiazole-4-carboxylic acid formation at 5 mM incubated for 5 mins by 1H-NMR based analysis; type: ADME; conditions: bacteria, 5000 µM; method in brief: as §4
# [18] = Drug metabolism assessed as VIM-1 (unknown origin)-mediated compound hydrolysis by measuring (2R)-2-((1S,2R)-1-carboxy-2-hydroxypropyl)-5-((R)-tetrahydrofuran-2-yl)-2,5-dihydrothiazole-4-carboxylic acid formation at 5 mM incubated for 5 mins by 1H-NMR based analysis; type: ADME; conditions: bacteria, 5000 µM
# Bacteria [19] = system: Bacteria
# Bacteria [20] = system: Bacteria; remark: listed apart in the source
# [21] = system: Mycobacterium tuberculosis H37Rv
# Bradyrhizobium japonicum [22] = conditions: USDA110
# Klebsiella pneumoniae [23] = system: Klebsiella pneumoniae
# Bradyrhizobium japonicum [24] = conditions: USDA110; remark: listed apart in the source
# Bacteria [25] = system: Bacteria; remark: listed apart in the source
# [26] = system: Mycobacterium tuberculosis H37Rv; remark: listed apart in the source
# Klebsiella pneumoniae [27] = system: Klebsiella pneumoniae; remark: listed apart in the source
smiles,measurement,setting,value
C[C@@H](O)[C@H]1C(=O)N2C(C(=O)O)=C([C@H]3CCCO3)S[C@H]12 [FAROPENEM],Ki,[1],44.1 µM
same,Drug metabolism,[2],Metabolite_Detected
same,Drug metabolism,[3],Metabolite_Detected
same,Drug metabolism,[4],Metabolite_Detected
same,Drug metabolism,[5],Metabolite_Detected
same,Drug metabolism,[6],Metabolite_Detected
same,Drug metabolism,[7],Metabolite_Detected
same,Drug metabolism,[8],Metabolite_Detected
same,Drug metabolism,[9],Metabolite_Detected
same,Drug metabolism,[10],Metabolite_Detected
same,Drug metabolism,[11],Metabolite_Detected
same,Drug metabolism,[12],Metabolite_Detected
same,Drug metabolism,[13],Metabolite_Detected
same,Drug metabolism,[14],Metabolite_Detected
same,Drug metabolism,[15],Metabolite_Detected
same,Drug metabolism,[16],Metabolite_Detected
same,Drug metabolism,[17],Metabolite_Detected
same,Drug metabolism,[18],Metabolite_Detected
same,kcat,Bacteria [19],3.71 s⁻¹
same,kcat,Bacteria [20],43.7 s⁻¹
same,kcat,[21],0.91 s⁻¹
same,kcat,Bradyrhizobium japonicum [22],2 s⁻¹
same,Km,Klebsiella pneumoniae [23],99 µM
same,Km,Bradyrhizobium japonicum [24],245 µM
same,kcat/Km,Bacteria [25],1.2e+06 M⁻¹ s⁻¹
same,kcat/Km,[26],40000 M⁻¹ s⁻¹
same,kcat/Km,Klebsiella pneumoniae [27],150000 M⁻¹ s⁻¹
